Published values gathered from unrelated publications.
Compare with care: the assays were run in different laboratories.
Effect on: cell growth or viability

Compound | cell line | test | conditions | endpoint | result
Cc1cc(-c2ccc(/N=N/c3ccc4c(S(=O)(=O)O)cc(S(=O)(=O)O)c(N)c4c3O)c(C)c2)ccc1/N=N/c1ccc2c(S(=O)(=O)O)cc(S(=O)(=O)O)c(N)c2c1O | BHK-21 | CCK-8 | 48 h | CC50 | 242 µM
COc1cccc2c1C(=O)c1c(O)c3c(c(O)c1C2=O)C[C@@](O)(C(=O)CO)C[C@@H]3O[C@H]1C[C@H](N)[C@H](O)[C@H](C)O1 | Vero | MTT | 72 h | CC50 | 9.6 µM
CNC(=N)NCCC[C@H](N)C(=O)O | RAW264.7 | MTT | 250 µg/mL, 24 h, LPS-stimulated | viability | > 85%
COC(=O)c1ccc(Nc2ccc(-c3ccc(S(N)(=O)=O)cc3)cc2)cc1 | BHK-21 | MTT | 100 µM | viability | 68%
Nc1nc2c(ncn2COCCO)c(=O)[nH]1 | Vero | MTT | 48 h | CC50 | 320 µM
CC1=NN(c2ccc(C)c(C)c2)C(=O)/C1=N\Nc1cccc(-c2cccc(C(=O)O)c2)c1O | BHK-21 | CCK-8 | 48 h | CC50 | 104 µM
O=C1C(=O)c2cccnc2-c2ncccc21 | Vero | MTT | 72 h | CC50 | > 200 µM
Cc1cc(C)cc(Nc2ccc(-c3ccc(S(N)(=O)=O)cc3)cc2)c1 | BHK-21 | MTT | 100 µM | viability | 88%
NC(=NCc1ccccc1)NC(=O)c1nc(Cl)c(N)nc1N | BHK-21 | CCK-8 | 48 h | CC50 | 44.5 µM
NS(=O)(=O)c1ccc(-c2ccc(Nc3ccc(Cl)cc3)cc2)cc1 | BHK-21 | MTT | 100 µM | viability | 60%
O=C(C1CCCCC1)N1CC(=O)N2CCc3ccccc3C2C1 (centres unmarked) | Vero | MTT | 72 h | CC50 | > 200 µM
